# Reference: ChEMBL document CHEMBL1144722 (J Nat Prod, 2008)
# pIC50: −log10 of the molar value. Activity calls are given as the source filed them. The rule behind the calls is not given here.
# Key:
# Type in all cases: functional, cell-based
# Epithelial cell [1] = experiment: (§1) Antiproliferative activity against mouse +SA mammary epithelial cells after 4 days by MTT assay
# Outline: (§2)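 Highly malignant +SA mouse mammary epithelial cells kept in serum-free medium with 10 ng/mL EGF and 10 µg/mL insulin as mitogens. Seeded at 5 × 10⁴ cells/well, 6 wells/group, and fed medium containing compound at 0.01–1000 µM, compared with vehicle controls. After 4 days of culture, viable cell number was read by MTT colorimetric assay.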
# Epithelial cell [2] = experiment: Antiproliferative activity against mouse +SA mammary epithelial cells at 15 to 40 uM after 4 days by MTT assay; outline: as §2
# [3] = as §1; conditions: Epithelial cell, 96 h; outline: as §2
SMILES,Activity (Epithelial cell [1]),Activity (Epithelial cell [2]),pIC50 [3]
CC(=O)O[C@H]1/C=C(\C)CC[C@@H]2OC(=N)S[C@@]2(C)CC[C@@H](C(C)C)/C=C/[C@@](C)(O)C1,inactive,–,–
CC(=O)O[C@H]1/C=C(\C)CC/C=C(\C)[C@@H](O)C[C@@H](C(C)C)/C=C/[C@@](C)(O)C1,–,Active,4.70
CC(=O)O[C@H]1/C=C(\C)CC/C=C(\C)CC[C@@H](C(C)C)/C=C/[C@@](C)(O)C1,Active,–,–
CCNC(=O)O[C@H]1/C=C(\C)CC/C=C(\C)CC[C@@H](C(C)C)/C=C/[C@@](C)(O)C1,inactive,–,–
C/C1=C\[C@H](OC(=O)NCc2ccccc2)C[C@](C)(O)/C=C/[C@H](C(C)C)CC/C(C)=C/CC1,inactive,–,–
C/C1=C/C(=O)C[C@](C)(O)/C=C/[C@H](C(C)C)CC/C(C)=C/CC1,–,Active,–
C/C1=C\C(=O)C[C@](C)(O)/C=C/[C@H](C(C)C)CC/C(C)=C/CC1,–,inactive,–
CC(=O)/C=C/C(CC/C(C)=C/CC/C(C)=C/C(C)=O)C(C)C (stereo not given) [SECOCEMBRANOID],–,Active,4.82
CC(=O)O[C@H]1/C=C(\C)CC/C=C(\C)[C@H](O)C[C@@H](C(C)C)/C=C/[C@@](C)(O)C1,–,Active,4.52
CC(C)=CCC/C(C)=C/CC/C(C)=C/CC[C@]1(C)CCc2cc(O)cc(C)c2O1 [DELTA-TOCOTRIENOL],–,–,5.15
C/C1=C\[C@H](OC(=O)NCCCl)C[C@](C)(O)/C=C/[C@H](C(C)C)CC/C(C)=C/CC1,inactive,–,–
CC(=O)O[C@H]1/C=C(\C)CC[C@H](O)[C@@](C)(SC#N)CC[C@@H](C(C)C)/C=C/[C@@](C)(O)C1,inactive,–,–
